Experiments:
Ovary [1] = experiment: Biodistribution in Sprague-Dawley rat ovary at 20 to 120 uCi, iv after 120 mins by gamma counting analysis; format: ADME, organism-based, Female gonad; conditions: in vivo, 2 h
Method in brief: (§1)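 Sprague-Dawley rats (280–330 g) under light isoflurane received a tail-vein bolus of 20–120 μCi tracer in 0.05–0.10 mL isotonic 60 mM sodium phosphate, pH 5.4. Sampling was at 5, 30, 60 or 120 min. […] were weighed and gamma-counted. Decay-corrected dpm/g was normalized to injected dpm per kg body weight (%ID·kg/g).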

Ovary [2] = experiment: Biodistribution in Sprague-Dawley rat ovary at 20 to 120 uCi, iv after 30 mins by gamma counting analysis; format: ADME, organism-based, Female gonad; conditions: in vivo, 0.5 h; method in brief: as §1
[3] = Half life in rat urinary bladder at 0.5 mCi by PET analysis; conditions: in vivo
Testes [4] = experiment: Biodistribution in Sprague-Dawley rat testes at 20 to 120 uCi, iv after 120 mins by gamma counting analysis; format: ADME, organism-based, Testis; conditions: in vivo, 2 h
Method in brief: (§2)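 Male and female rats (2 per sex per time point, 280–330 g) under light isoflurane given tail-vein bolus of 20–120 μCi tracer in 0.05–0.10 mL isotonic 60 mM sodium phosphate, pH 5.4. Tissues sampled at 5, 30, 60 or 120 min, weighed and gamma-counted. Decay-corrected dpm per gram normalised to injected dpm and body weight, given as %ID·kg/g.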

Bone [5] = experiment: Biodistribution in Sprague-Dawley rat bone at 20 to 120 uCi, iv after 5 mins by gamma counting analysis; format: ADME, organism-based, Bone element; conditions: in vivo
Method in brief: (§3)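 Sprague-Dawley rats (280–330 g), 2 male and 2 female per time point (5, 30, 60, 120 min), under light isoflurane, received a tail-vein bolus of 20–120 μCi tracer in 0.05–0.10 mL isotonic 60 mM sodium phosphate, pH 5.4. Tissues were weighed and gamma-counted. Decay-corrected dpm/g was normalized to injected dpm per kg body weight (%ID·kg/g).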

Bone [6] = experiment: Biodistribution in Sprague-Dawley rat bone at 20 to 120 uCi, iv after 30 mins by gamma counting analysis; format: ADME, organism-based, Bone element; conditions: in vivo, 0.5 h; method in brief: as §3
[7] = Drug uptake in rhesus macaque monkey myocardium at 0.1 mCi by Patlak plot analysis; format: ADME, tissue-based, Macaca mulatta; conditions: in vivo
Method in brief: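 Same monkey for all studies. Desipramine (0.010, 0.0316, 0.10 or 1.0 mg/kg; n = 1 each) in 2.0 mL saline infused i.v. over 20 min, with tracer injected 10 min after the infusion ended; 4 control studies. ROIs on myocardium and basal LV blood pool drawn on summed final four frames. Cp(t) derived from Cwb(t) × intact fraction × Cp/Cwb. Ki from compartmental modelling and Kp as Patlak slope, fitted against DMI dose to a variable-slope sigmoidal model.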

Rattus norvegicus [8] = experiment: Biodistribution in Sprague-Dawley rat eyeballs at 20 to 120 uCi, iv after 30 mins by gamma counting analysis; format: ADME, organism-based, Eyeball of camera-type eye; conditions: in vivo, 0.5 h; method in brief: as §3
Adrenal = experiment: Biodistribution in Sprague-Dawley rat adrenal at 20 to 120 uCi, iv after 120 mins by gamma counting analysis; format: ADME, organism-based, Adrenal tissue; conditions: in vivo, 2 h; method in brief: as §3
Liver [9] = experiment: Biodistribution in Sprague-Dawley rat liver at 20 to 120 uCi, iv after 30 mins by gamma counting analysis; format: ADME, organism-based; conditions: in vivo, 0.5 h; method in brief: as §3
Pancreas = experiment: Biodistribution in Sprague-Dawley rat pancreas at 20 to 120 uCi, iv after 30 mins by gamma counting analysis; format: ADME, organism-based; conditions: in vivo, 0.5 h; method in brief: as §3
[10] = Drug uptake in rhesus macaque monkey left ventricle at 5 to 6 mCi, iv after 90 mins by PET analysis; format: ADME, organism-based, Macaca mulatta, Heart left ventricle; conditions: in vivo, 1.5 h
Testes [11] = experiment: Biodistribution in Sprague-Dawley rat testes at 20 to 120 uCi, iv after 60 mins by gamma counting analysis; format: ADME, organism-based, Testis; conditions: in vivo, 1 h; method in brief: as §2
[12] = Drug uptake in rhesus macaque monkey cortex 5 to 6 mCi, iv after 90 mins by PET analysis; format: ADME, organism-based, Macaca mulatta; conditions: in vivo, 1.5 h
Liver [13] = experiment: Biodistribution in Sprague-Dawley rat liver at 20 to 120 uCi, iv after 5 mins by gamma counting analysis; format: ADME, organism-based; conditions: in vivo; method in brief: as §3
Spleen = experiment: Biodistribution in Sprague-Dawley rat spleen at 20 to 120 uCi, iv after 5 mins by gamma counting analysis; format: ADME, organism-based; conditions: in vivo; method in brief: as §2
Kidney = experiment: Biodistribution in Sprague-Dawley rat kidney at 20 to 120 uCi, iv after 60 mins by gamma counting analysis; format: ADME, organism-based; conditions: in vivo, 1 h; method in brief: as §3
[14] = Drug uptake in Sprague-Dawley rat heart sympathetic neurons measured per gram wet mass of heart at 2 uCi/mL administered as infusion for 10 mins measured after 120 mins by gamma counting analysis; format: ADME, tissue-based; conditions: sympathetic neuron, 2 h
Method in brief: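 Isolated working rat hearts perfused with 54 μM corticosterone in all perfusates to block uptake-2. Tracer infused at <10 nM total mass for 10 min to measure neuronal uptake rate (mL/min/g wet), then switched to normal perfusate to follow clearance over 2 h.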

Rattus norvegicus [15] = experiment: Biodistribution in Sprague-Dawley rat stomach at 20 to 120 uCi, iv after 30 mins by gamma counting analysis; format: ADME, organism-based; conditions: in vivo, 0.5 h; method in brief: as §2
[16] = Drug uptake in rhesus macaque monkey lung at 5 to 6 mCi, iv after 90 mins by PET analysis; format: ADME, organism-based, Macaca mulatta; conditions: in vivo, 1.5 h
Rattus norvegicus [17] = experiment: Biodistribution in Sprague-Dawley rat eyeballs at 20 to 120 uCi, iv after 5 mins by gamma counting analysis; format: ADME, organism-based, Eyeball of camera-type eye; conditions: in vivo; method in brief: as §3

N=C(N)NCCc1ccc([18F])c(O)c1
Drug uptake (Ovary [1]): 0.129 %IDKg/g | Drug uptake (Ovary [2]): 0.171 %IDKg/g | t1/2 [3]: 12 min | Drug uptake (Testes [4]): 0.004 %IDKg/g | Drug uptake (Bone [5]): 0.06 %ID·kg/g | Drug uptake (Bone [6]): 0.039 %ID·kg/g | Kp [7]: 0.302 mL/min/g | Drug uptake (Rattus norvegicus [8]): 0.04 %IDKg/g | Drug uptake (Adrenal): 0.133 %IDKg/g | Drug uptake (Liver [9]): 0.406 %IDKg/g | Drug uptake (Pancreas): 0.145 %IDKg/g | Drug uptake [10]: Active | Drug uptake (Testes [11]): 0.008 %IDKg/g | Drug uptake [12]: Active | Drug uptake (Liver [13]): 0.477 %IDKg/g | Drug uptake (Spleen): 0.268 %IDKg/g | Drug uptake (Kidney): 0.186 %IDKg/g | Kup [14]: 0.77 mL/min | Drug uptake (Rattus norvegicus [15]): 0.11 %IDKg/g | Drug uptake [16]: Not Active | Drug uptake (Rattus norvegicus [17]): 0.039 %IDKg/g

Source: ChEMBL document CHEMBL2424590, “4-[18F]Fluoro-m-hydroxyphenethylguanidine: a radiopharmaceutical for quantifying regional cardiac sympathetic nerve density with positron emission tomography” (J Med Chem, 2013)
